Compound activity as filed in PubChem.
Compounds with a hit are over-represented: about 4.5% of the library has one in this group of screens.
NS3 helicase inh: inhibitors of HCV NS3 helicase, primary screen, biochemical, Cy5 molecular beacon fluorescence | Hepatitis C virus NS3 helicase | NS3 helicase DNA unwinding | inhibition, % at 10.9 µM | actives 0.56% (n = 290,000) | AID 1800, 2009;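 active means inhibition above the mean of all tested compounds plus 3 SD, set per campaign, cut at about 35% in these data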;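 further: 0% = DMSO wells and 100% = thioflavine S control wells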
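Measured by: Cy5 fluorescence, 0 and 60 min reads / Assay system: NS3 helicase fragment of HCV / Control set: low DMSO, high thioflavine S at 110 µM / Times: 1 h reaction at 25 °C, ATP-initiated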
PfM18AAP inh-1: PfM18AAP inhibitors, malaria aminopeptidase, primary screen, biochemical, QFRET, recombinant enzyme. actives 1.2% (n = 290,000). inhibition, % at 7.35 µM. AID 1822, 2009. H-Glu-NHMec fluorogenic cleavage;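 active means inhibition above the campaign mean inhibition over all tested compounds plus 3 SD, cut at about 28% in these data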;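 further: 0% = plate median of test compound wells and 100% = 2 mM ZnCl2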
p97 ATPase inh: inhibitors of human p97 ATPase, primary screen, biochemical. Transitional endoplasmic reticulum ATPase (Homo sapiens), P55072. recombinant p97 ATPase, Kinase-Glo ATP luminescence, 3 h. inhibition, % at 8 µM. actives 0.42% (n = 220,000). AID 1481, 2009; in the data active means inhibition above about 15%;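 further: 0% = DMSO vehicle and 100% = wells lacking enzyme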
CHOP inhibitor: inhibitors of CHOP promoter induction, primary screen, cell-based, unfolded protein response, luciferase reporter; CHO-K1 CHOP-promoter luciferase, tunicamycin-induced, 15-18 h; inhibition, % at 10 µM; actives 3.8% (n = 220,000); AID 2732, 2010;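 active means compounds that reduced the stress-induced luciferase reporter signal by more than about 70% of percent inhibition, limit read from the data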;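 further: 0% = tunicamycin plus vehicle and 100% = wells without tunicamycin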
UPR CHOP act: activators of apoptotic CHOP UPR arm, primary screen, cell-based, CHO-CHOP luciferase reporter, luminescence, uHTS; activation, % at 10 µM; UPR activation; percent of tunicamycin response over DMSO baseline; AID 449763, 2010; actives 0.34% (n = 330,000);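 active means at 10 µM dose, activation of 40% or more, normalized to positive control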;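 further: 100% = tunicamycin at 10 µg/mL and 0% = DMSO alone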
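Evaluation: % reporter activation, DMSO baseline versus tunicamycin full activation; System: CHO-CHOP luciferase reporter cell line; Input: 500 cells/well; Incubation: 6 h compound treatment, 37 °C; Measured by: Steady-Glo luciferase luminescence; Dosing: one dose, 10 µM in 0.5% DMSO; Buffer or medium: F12 medium, 10% FBS; Benchmarks: positive tunicamycin 10 µg/mL, negative DMSO alone.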
UPR XBP1 act: activators of adaptive XBP1 UPR arm, primary screen, cell-based, CHO-XBP1 luciferase reporter, luminescence, uHTS; IRE1-XBP1 UPR activation; percent of tunicamycin response, DMSO as zero; activation, % at 20 µM; actives 0.33% (n = 330,000); AID 463104, 2010;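 active means versus positive control, 20 µM dose yields 30% or more activation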;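 further: 100% = tunicamycin at 10 µg/mL and 0% = DMSO only wells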
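Material – CHO cell line with stable XBP1 luciferase reporter · Buffer or medium – F12 plus 10% FBS · Compound – single point, 20 µM final compound, 1% DMSO · Schedule – 16-18 h cell attachment at 37 °C, then 6 h compound exposure · Signal – Steady-Glo luminescence read · Benchmarks – high control tunicamycin 10 µg/mL final, low control DMSO vehicle only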
PfM18AAP inh-2: PfM18AAP inhibitors, malaria aminopeptidase, confirmation, biochemical, QFRET, recombinant enzyme, triplicate. shares compounds with PfM18AAP inh-1. H-Glu-NHMec fluorogenic cleavage. inhibition, % at 7.35 µM. actives 28% (n = 2,400). AID 2170, 2009;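 active means mean inhibition over replicate wells above the hit cutoff set for the earlier primary screen, cut at about 29% in these data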;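 further: 0% = median of test compound wells and 100% = 2 mM ZnCl2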
CTSL1 counter: cathepsin L1 inhibitors, retest, confirmation, counter-screen for PFM18AAP inhibitor project, biochemical, QFRET, triplicate | AID 2178, 2009 | shares compounds with PfM18AAP inh-1 | 2,400 tested, under 10 active | inhibition, % at 5.96 µM | purified cathepsin L1, Z-Leu-Arg-MCA fluorescence;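 active means average inhibition across replicates above the hit cutoff set in the earlier primary screen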;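 further: 0% = median of test compound wells and 100% = Z-Phe-Ala-diazomethylketone 1 µM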
* hit, by the source's call.

For C=CC[C@@H](CC(=O)N[C@@H](CO)Cc1ccccc1)C(=O)NC[C@H](OC(=O)[C@@H](CC=C)Cc1ccc(F)cc1)c1ccccc1 the results were UPR CHOP act 6 and UPR XBP1 act 2.
Cc1ccc(/C=N/Nc2nc(Cl)c(Cl)cc2Cl)s1 was read as NS3 helicase inh 4, PfM18AAP inh-1 46*, p97 ATPase inh -2, CHOP inhibitor 83*, UPR CHOP act 4, UPR XBP1 act 7, PfM18AAP inh-2 -42 and CTSL1 counter -1.
For S=c1[nH]c(-c2ccccc2)cn1/N=C/c1ccccc1Br the results were NS3 helicase inh 1, PfM18AAP inh-1 33*, p97 ATPase inh 1, CHOP inhibitor -134, UPR CHOP act 10, UPR XBP1 act 9, PfM18AAP inh-2 24 and CTSL1 counter 3.
`COc1cccc2sc(Nc3nnc(-c4ccc(F)cc4)o3)nc12` gave NS3 helicase inh -3, PfM18AAP inh-1 3, p97 ATPase inh -2, CHOP inhibitor 46, UPR CHOP act 1 and UPR XBP1 act 3.
Screening CC(Oc1ccc(Br)cc1)C(=O)Nc1cc(Cl)ccc1N1CCN(C)CC1 (centres undefined) returned UPR CHOP act 1 and UPR XBP1 act 2.
S=c1nc(C23CC4CC(CC(C4)C2)C3)[nH][nH]1 was read as NS3 helicase inh 8, PfM18AAP inh-1 36*, p97 ATPase inh 8, CHOP inhibitor -4, UPR CHOP act -1, UPR XBP1 act 0, PfM18AAP inh-2 17 and CTSL1 counter 3.
For COC(=O)C(Cc1ccc(O)cc1)NC(=O)CCc1nc2ccccc2s1 (centres undefined) the results were NS3 helicase inh 18, PfM18AAP inh-1 4, UPR CHOP act 0 and UPR XBP1 act -1.
`Cc1cccc(C)c1NC(=O)CSCC(=O)c1ccc(O)c(O)c1` gave NS3 helicase inh 11, PfM18AAP inh-1 48*, p97 ATPase inh 8, CHOP inhibitor 4, UPR CHOP act 3, UPR XBP1 act 1, PfM18AAP inh-2 -1 and CTSL1 counter 5.
For Cc1ccc(NC(=O)Cn2sc3nc(C)cc(C)c3c2=O)c(Cl)c1 the results were NS3 helicase inh 7, PfM18AAP inh-1 67*, p97 ATPase inh 3, CHOP inhibitor -4, UPR CHOP act 2, UPR XBP1 act -4, PfM18AAP inh-2 45* and CTSL1 counter 5.
For CS(=O)(=O)c1ccc(-c2nnc(NC(=O)c3cccc(N4C(=O)CCC4=O)c3)o2)cc1 the results were UPR CHOP act 2 and UPR XBP1 act -2.
CCC(C)Sc1ccc([C@H]2N[C@@](CC(C)C)(C(=O)OC)[C@H]3C(=O)N(C)C(=O)[C@@H]23)cc1 (some centres undefined) was read as UPR CHOP act 0 and UPR XBP1 act -3.
For O=c1c2ccccc2nc2n1CCC2 the results were NS3 helicase inh 4, PfM18AAP inh-1 46*, p97 ATPase inh 2, CHOP inhibitor 36, UPR CHOP act -1, UPR XBP1 act 1, PfM18AAP inh-2 17 and CTSL1 counter -10.
`C/C(=C\C1CCCCC1)C(NC(=O)c1ccc(C(F)(F)F)cc1)c1ccc(-c2ccccc2)cc1` (centres undefined) gave UPR CHOP act 0 and UPR XBP1 act -3.
